From ChEMBL document CHEMBL3098013, “Novel pyrazole integrated 1,3,4-oxadiazoles: synthesis, characterization and antimicrobial evaluation” (2014)
≈ marks a conversion by molar mass, not a printed value.

Experiments:
Format in all cases: functional
Fusarium verticillioides [1] = test: Antimicrobial activity against Fusarium moniliforme MTCC 156 after 48 hrs by microdilution method; conditions: MTCC 156, 48 h
Method in brief: (§1)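 The minimal inhibitory concentration was determined by dilution, alongside minimal bactericidal concentration for bacterial strains and minimal fungicidal concentration for fungal strains. Tests were run in six replicates, and the value is the mean of at least three determinations.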

Fusarium oxysporum [2] = test: Antimicrobial activity against Fusarium oxysporum MTCC 284 after 48 hrs by microdilution method; conditions: MTCC 284, 48 h; method in brief: as §1
Aspergillus niger [3] = test: Antimicrobial activity against Aspergillus niger MTCC 281 after 48 hrs by microdilution method; conditions: MTCC 281, 48 h; method in brief: as §1
Aspergillus flavus [4] = test: Antimicrobial activity against Aspergillus flavus MTCC 873 after 48 hrs by microdilution method; conditions: MTCC 873, 48 h; method in brief: as §1
Klebsiella pneumoniae [5] = test: Antimicrobial activity against Klebsiella pneumoniae MTCC 3384 after 24 hrs by microdilution method; conditions: MTCC 3384, 24 h; method in brief: as §1
Escherichia coli [6] = test: Antimicrobial activity against Escherichia coli MTCC 724 after 24 hrs by microdilution method; conditions: MTCC 724, 24 h; method in brief: as §1
Staphylococcus aureus [7] = test: Antimicrobial activity against Staphylococcus aureus MTCC 96 after 24 hrs by microdilution method; conditions: MTCC 96, 24 h; method in brief: as §1
Bacillus cereus [8] = test: Antimicrobial activity against Bacillus cereus MTCC 8372 after 24 hrs by microdilution method; conditions: MTCC 8372, 24 h; method in brief: as §1
Fusarium verticillioides [9] = test: Antimicrobial activity against Fusarium moniliforme MTCC 156 at 100 ug/ml after 48 hrs by disc diffusion method; conditions: MTCC 156, 48 h, read-out: DIZ
Method in brief: (§2)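 Agar diffusion read-out is the diameter of the inhibition zone in mm. Each test was run in six replicates and reported as mean ± standard deviation, taken from at least three determinations.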

Fusarium verticillioides [10] = test: Antimicrobial activity against Fusarium moniliforme MTCC 156 at 50 ug/ml after 48 hrs by disc diffusion method; conditions: MTCC 156, 48 h, read-out: DIZ; method in brief: as §2
Fusarium oxysporum [11] = test: Antimicrobial activity against Fusarium oxysporum MTCC 284 at 100 ug/ml after 48 hrs by disc diffusion method; conditions: MTCC 284, 48 h, read-out: DIZ; method in brief: as §2
Fusarium oxysporum [12] = test: Antimicrobial activity against Fusarium oxysporum MTCC 284 at 50 ug/ml after 48 hrs by disc diffusion method; conditions: MTCC 284, 48 h, read-out: DIZ; method in brief: as §2
Aspergillus niger [13] = test: Antimicrobial activity against Aspergillus niger MTCC 281 at 100 ug/ml after 48 hrs by disc diffusion method; conditions: MTCC 281, 48 h, read-out: DIZ; method in brief: as §2
Aspergillus niger [14] = test: Antimicrobial activity against Aspergillus niger MTCC 281 at 50 ug/ml after 48 hrs by disc diffusion method; conditions: MTCC 281, 48 h, read-out: DIZ; method in brief: as §2
Aspergillus flavus [15] = test: Antimicrobial activity against Aspergillus flavus MTCC 873 at 100 ug/ml after 48 hrs by disc diffusion method; conditions: MTCC 873, 48 h, read-out: DIZ; method in brief: as §2
Aspergillus flavus [16] = test: Antimicrobial activity against Aspergillus flavus MTCC 873 at 50 ug/ml after 48 hrs by disc diffusion method; conditions: MTCC 873, 48 h, read-out: DIZ; method in brief: as §2
Klebsiella pneumoniae [17] = test: Antimicrobial activity against Klebsiella pneumoniae MTCC 3384 at 100 ug/ml after 24 hrs by disc diffusion method; conditions: MTCC 3384, 24 h, read-out: DIZ; method in brief: as §2
Escherichia coli [18] = test: Antimicrobial activity against Escherichia coli MTCC 724 at 100 ug/ml after 24 hrs by disc diffusion method; conditions: MTCC 724, 24 h, read-out: DIZ; method in brief: as §2
Klebsiella pneumoniae [19] = test: Antimicrobial activity against Klebsiella pneumoniae MTCC 3384 at 50 ug/ml after 24 hrs by disc diffusion method; conditions: MTCC 3384, 24 h, read-out: DIZ; method in brief: as §2
Escherichia coli [20] = test: Antimicrobial activity against Escherichia coli MTCC 724 at 50 ug/ml after 24 hrs by disc diffusion method; conditions: MTCC 724, 24 h, read-out: DIZ; method in brief: as §2
Staphylococcus aureus [21] = test: Antimicrobial activity against Staphylococcus aureus MTCC 96 at 100 ug/ml after 24 hrs by disc diffusion method; conditions: MTCC 96, 24 h, read-out: DIZ; method in brief: as §2
Staphylococcus aureus [22] = test: Antimicrobial activity against Staphylococcus aureus MTCC 96 at 50 ug/ml after 24 hrs by disc diffusion method; conditions: MTCC 96, 24 h, read-out: DIZ; method in brief: as §2
Bacillus cereus [23] = test: Antimicrobial activity against Bacillus cereus MTCC 8372 at 100 ug/ml after 24 hrs by disc diffusion method; conditions: MTCC 8372, 24 h, read-out: DIZ; method in brief: as §2
Bacillus cereus [24] = test: Antimicrobial activity against Bacillus cereus MTCC 8372 at 50 ug/ml after 24 hrs by disc diffusion method; conditions: MTCC 8372, 24 h, read-out: DIZ; method in brief: as §2

| SMILES | MFC (Fusarium verticillioides [1]) | MIC (Fusarium verticillioides [1]) | MFC (Fusarium oxysporum [2]) | MIC (Fusarium oxysporum [2]) | MFC (Aspergillus niger [3]) | MIC (Aspergillus niger [3]) | MFC (Aspergillus flavus [4]) | MIC (Aspergillus flavus [4]) | MBC (Klebsiella pneumoniae [5]) | MIC (Klebsiella pneumoniae [5]) | MBC (Escherichia coli [6]) | MIC (Escherichia coli [6]) | MBC (Staphylococcus aureus [7]) | MIC (Staphylococcus aureus [7]) | MBC (Bacillus cereus [8]) | MIC (Bacillus cereus [8]) | zone of inhibition at 100 µg/mL (Fusarium verticillioides [9]) | zone of inhibition at 50 µg/mL (Fusarium verticillioides [10]) | zone of inhibition at 100 µg/mL (Fusarium oxysporum [11]) | zone of inhibition at 50 µg/mL (Fusarium oxysporum [12]) | also measured |
| --- | --- | --- | --- | --- | --- | --- | --- | --- | --- | --- | --- | --- | --- | --- | --- | --- | --- | --- | --- | --- | --- |
| COc1ccc(-c2nnc(-c3c(-c4ccccc4)nn(-c4ccccc4)c3C)o2)cc1 | 290 mg/L (≈ 710 µM) | 50 mg/L (≈ 122 µM) | 280 mg/L (≈ 685 µM) | 50 mg/L (≈ 122 µM) | 275 mg/L (≈ 673 µM) | 45 mg/L (≈ 110 µM) | 270 mg/L (≈ 661 µM) | 45 mg/L (≈ 110 µM) | 240 mg/L (≈ 588 µM) | 45 mg/L (≈ 110 µM) | 235 mg/L (≈ 575 µM) | 45 mg/L (≈ 110 µM) | 225 mg/L (≈ 551 µM) | 35 mg/L (≈ 85.7 µM) | 220 mg/L (≈ 539 µM) | 35 mg/L (≈ 85.7 µM) | 11 mm | 9 mm | 12 mm | 8 mm | zone of inhibition at 100 µg/mL (Aspergillus niger [13]): 12 mm; zone of inhibition at 50 µg/mL (Aspergillus niger [14]): 6 mm; zone of inhibition at 100 µg/mL (Aspergillus flavus [15]): 14 mm; zone of inhibition at 50 µg/mL (Aspergillus flavus [16]): 8 mm; zone of inhibition at 100 µg/mL (Klebsiella pneumoniae [17]): 11 mm; zone of inhibition at 100 µg/mL (Escherichia coli [18]): 12 mm; zone of inhibition at 50 µg/mL (Klebsiella pneumoniae [19]): 9 mm; zone of inhibition at 50 µg/mL (Escherichia coli [20]): 8 mm; zone of inhibition at 100 µg/mL (Staphylococcus aureus [21]): 12 mm; zone of inhibition at 50 µg/mL (Staphylococcus aureus [22]): 6 mm; zone of inhibition at 100 µg/mL (Bacillus cereus [23]): 12 mm; zone of inhibition at 50 µg/mL (Bacillus cereus [24]): 5 mm |
| Cc1c(-c2nnc(-c3ccccc3)o2)c(-c2ccc([N+](=O)[O-])cc2)nn1-c1ccccc1 | 275 mg/L (≈ 649 µM) | 45 mg/L (≈ 106 µM) | 280 mg/L (≈ 661 µM) | 40 mg/L (≈ 94.5 µM) | 290 mg/L (≈ 685 µM) | 40 mg/L (≈ 94.5 µM) | 290 mg/L (≈ 685 µM) | 50 mg/L (≈ 118 µM) | 180 mg/L (≈ 425 µM) | 25 mg/L (≈ 59 µM) | 190 mg/L (≈ 449 µM) | 25 mg/L (≈ 59 µM) | 150 mg/L (≈ 354 µM) | 20 mg/L (≈ 47.2 µM) | 150 mg/L (≈ 354 µM) | 20 mg/L (≈ 47.2 µM) | 14 mm | 5 mm | 10 mm | 8 mm | zone of inhibition at 100 µg/mL (Aspergillus niger [13]): 12 mm; zone of inhibition at 50 µg/mL (Aspergillus niger [14]): 8 mm; zone of inhibition at 100 µg/mL (Aspergillus flavus [15]): 14 mm; zone of inhibition at 50 µg/mL (Aspergillus flavus [16]): 6 mm; zone of inhibition at 100 µg/mL (Klebsiella pneumoniae [17]): 12 mm; zone of inhibition at 100 µg/mL (Escherichia coli [18]): 18 mm; zone of inhibition at 50 µg/mL (Klebsiella pneumoniae [19]): 9 mm; zone of inhibition at 50 µg/mL (Escherichia coli [20]): 9 mm; zone of inhibition at 100 µg/mL (Staphylococcus aureus [21]): 18 mm; zone of inhibition at 50 µg/mL (Staphylococcus aureus [22]): 10 mm; zone of inhibition at 100 µg/mL (Bacillus cereus [23]): 20 mm; zone of inhibition at 50 µg/mL (Bacillus cereus [24]): 14 mm |
